This note sets out measurements from ChEMBL document CHEMBL1821604, “Anticancer activity and cDNA microarray studies of a (RS)-1,2,3,5-tetrahydro-4,1-benzoxazepine-3-yl]-6-chloro-9H-purine, and an acyclic (RS)-O,N-acetalic 6-chloro-7H-purine” (Eur J Med Chem, 2011).

Format in all cases: functional
The subject of assay [1] is HT-29. As to the kind of experiment: Down regulation of AK5 gene expression in human HT-29 cells at IC50 after 48 hrs by cDNA microarray technique relative to control. The procedure, abridged: (§1)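 8 × 10⁶ cells exposed 48 h to compound at its IC50 concentration; total RNA isolated with trizol/chloroform and RNeasy columns including on-column DNase step; RNA quantified by OD 260/280; DMSO-treated cultures as control.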

In assay [2] the test system is HT-29. Kind of assay: Upregulation of CTSZ gene expression in human HT-29 cells at IC50 after 48 hrs by cDNA microarray technique relative to control.
Assay [3] has as its system MCF7. Kind of assay: Down regulation of P53AIP1 gene expression in human MCF7 cells at IC50 after 48 hrs by cDNA microarray technique relative to control.
The test system of assay [4] is HT-29. Kind of assay: Down regulation of RAB3D gene expression in human HT-29 cells at IC50 after 48 hrs by cDNA microarray technique relative to control.
Assay [5] relates to MCF7. Kind of assay: Down regulation of SNTG1 gene expression in human MCF7 cells at IC50 after 48 hrs by cDNA microarray technique relative to control.
In assay [6] the test system is HT-29. As to the kind of experiment: Upregulation of TREM4 gene expression in human HT-29 cells at IC50 after 48 hrs by cDNA microarray technique relative to control.
The subject of assay [7] is HT-29. Kind of assay: Upregulation of C20orf40 gene expression in human HT-29 cells at IC50 after 48 hrs by cDNA microarray technique relative to control.
Assay [8] concerns MCF7. As to the kind of experiment: Upregulation of FGD3 gene expression in human MCF7 cells at IC50 after 48 hrs by cDNA microarray technique relative to control.
For assay [9], the system named is HT-29. As to the kind of experiment: Down regulation of TRPA1 gene expression in human HT-29 cells at IC50 after 48 hrs by cDNA microarray technique relative to control.
Assay [10] concerns HT-29. Kind of assay: Down regulation of FLJ10786 gene expression in human HT-29 cells at IC50 after 48 hrs by cDNA microarray technique relative to control. The gist of the method:
(§2)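 Cells (8 × 10⁶) were cultured in DMEM with 10% heat-inactivated FBS at 37 °C under 5% CO₂. They were exposed for 48 h to compound at its IC₅₀, with DMSO-treated parallel cultures as controls (final DMSO ≤0.1% v/v). Total RNA was isolated by trizol/chloroform phase separation, RNeasy column cleanup and on-column DNase, then quantified by OD260/OD280. Expression was profiled by cDNA microarray relative to control.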

The test system of assay [11] is HT-29. As to the kind of experiment: Down regulation of ADAMTS3 gene expression in human HT-29 cells at IC50 after 48 hrs by cDNA microarray technique relative to control. The procedure, abridged: as §1
Assay [12] has as its system HT-29. As to the kind of experiment: Down regulation of LIN28 gene expression in human HT-29 cells at IC50 after 48 hrs by cDNA microarray technique relative to control. The procedure, abridged:
as §2

The subject of assay [13] is HT-29. Kind of assay: Upregulation of PMP22 gene expression in human HT-29 cells at IC50 after 48 hrs by cDNA microarray technique relative to control.
Assay [14] deals with HT-29. As to the kind of experiment: Down regulation of CD1B gene expression in human HT-29 cells at IC50 after 48 hrs by cDNA microarray technique relative to control. The procedure, abridged:
as §1

Assay [15] concerns HT-29. Kind of assay: Down regulation of DNAJC5B gene expression in human HT-29 cells at IC50 after 48 hrs by cDNA microarray technique relative to control. The gist of the method:
as §2

Assay [16] concerns HT-29. Kind of assay: Down regulation of ALB gene expression in human HT-29 cells at IC50 after 48 hrs by cDNA microarray technique relative to control. The gist of the method: as §1
In assay [17] the test system is MCF7. As to the kind of experiment: Down regulation of FLJ37562 gene expression in human MCF7 cells at IC50 after 48 hrs by cDNA microarray technique relative to control. The procedure, abridged: as §2
Assay [18] deals with HT-29. Kind of assay: Upregulation of Beta4GalNAc-T4 gene expression in human HT-29 cells at IC50 after 48 hrs by cDNA microarray technique relative to control.
For assay [19], the system named is MCF7. As to the kind of experiment: Upregulation of PPIL4 gene expression in human MCF7 cells at IC50 after 48 hrs by cDNA microarray technique relative to control.
Assay [20] has as its system MCF7. As to the kind of experiment: Down regulation of DKFZp727G131 gene expression in human MCF7 cells at IC50 after 48 hrs by cDNA microarray technique relative to control. The gist of the method: as §1
Assay [21] relates to MCF7. Kind of assay: Down regulation of DOK5 gene expression in human MCF7 cells at IC50 after 48 hrs by cDNA microarray technique relative to control. The procedure, abridged:
as §2

The subject of assay [22] is MCF7. As to the kind of experiment: Down regulation of FLJ12985 gene expression in human MCF7 cells at IC50 after 48 hrs by cDNA microarray technique relative to control. The gist of the method:
as §2

Assay [23] deals with MCF7. Kind of assay: Upregulation of LRRC48 gene expression in human MCF7 cells at IC50 after 48 hrs by cDNA microarray technique relative to control.
The test system of assay [24] is MCF7. Kind of assay: Down regulation of TMPRSS6 gene expression in human MCF7 cells at IC50 after 48 hrs by cDNA microarray technique relative to control.
In assay [25] the test system is MCF7. As to the kind of experiment: Down regulation of ZNF365 gene expression in human MCF7 cells at IC50 after 48 hrs by cDNA microarray technique relative to control.
In assay [26] the test system is HT-29. As to the kind of experiment: Down regulation of PRPS1 gene expression in human HT-29 cells at IC50 after 48 hrs by cDNA microarray technique relative to control.
Assay [27] has as its system HT-29. Kind of assay: Down regulation of GK001 gene expression in human HT-29 cells at IC50 after 48 hrs by cDNA microarray technique relative to control. The procedure, abridged:
as §2

In assay [28] the test system is HT-29. Kind of assay: Down regulation of PRKAG1 gene expression in human HT-29 cells at IC50 after 48 hrs by cDNA microarray technique relative to control.
Assay [29] relates to MCF7. As to the kind of experiment: Upregulation of X77737 gene expression in human MCF7 cells at IC50 after 48 hrs by cDNA microarray technique relative to control.
Assay [30] concerns HT-29. As to the kind of experiment: Down regulation of ANP32D gene expression in human HT-29 cells at IC50 after 48 hrs by cDNA microarray technique relative to control. The procedure, abridged:
as §1

For assay [31], the system named is HT-29. Kind of assay: Down regulation of PLCB4 gene expression in human HT-29 cells at IC50 after 48 hrs by cDNA microarray technique relative to control.
The test system of assay [32] is HT-29. Kind of assay: Down regulation of SLC39A7 gene expression in human HT-29 cells at IC50 after 48 hrs by cDNA microarray technique relative to control.
In assay [33] the test system is MCF7. As to the kind of experiment: Upregulation of RHOH gene expression in human MCF7 cells at IC50 after 48 hrs by cDNA microarray technique relative to control.
The subject of assay [34] is HT-29. Kind of assay: Down regulation of DT1P1A10 gene expression in human HT-29 cells at IC50 after 48 hrs by cDNA microarray technique relative to control. The gist of the method:
as §2

Assay [35] relates to MCF7. Kind of assay: Down regulation of THC2441203 gene expression in human MCF7 cells at IC50 after 48 hrs by cDNA microarray technique relative to control.
In assay [36] the test system is HT-29. Kind of assay: Upregulation of EGLN3 gene expression in human HT-29 cells at IC50 after 48 hrs by cDNA microarray technique relative to control.
For assay [37], the system named is HT-29. As to the kind of experiment: Down regulation of NIPSNAP3B gene expression in human HT-29 cells at IC50 after 48 hrs by cDNA microarray technique relative to control.
The subject of assay [38] is MCF7. As to the kind of experiment: Upregulation of GPR132 gene expression in human MCF7 cells at IC50 after 48 hrs by cDNA microarray technique relative to control.

As for `COC(CN(c1ccccc1CO)S(=O)(=O)c1ccccc1[N+](=O)[O-])n1cnc2ncnc(Cl)c21` (racemic), the “fold change (FC)” value with HT-29 [1] is listed as -3.52; in the assay on HT-29 [2], 2.23; in the assay on MCF7 [3], -2.4; with HT-29 [4] it was -2.24; in the assay on MCF7 [5] it was -2.46; in the assay on HT-29 [6], 2.27. Further, the “fold change (FC)” value in the assay with HT-29 [7] is 2.56; with MCF7 [8] it was 2.16; in the assay on HT-29 [9] it was -3.22; in the assay with HT-29 [10], -2.04; in the assay with HT-29 [11], -2.43; in the assay with HT-29 [12] it was -2.02. The “fold change (FC)” value in the assay on HT-29 [13] is reported as 2.54; in the assay with HT-29 [14], -2.32; with HT-29 [15] it was -2.49; in the assay with HT-29 [16], -2.32; with MCF7 [17] it was -2.08; in the assay on HT-29 [18], 3.08. Moreover, the “fold change (FC)” value in the assay on MCF7 [19] was 2.4; in the assay with MCF7 [20], -2.03; in the assay with MCF7 [21] it was -2.11; in the assay with MCF7 [22], -2.11.

Take `O=C(OCC1c2ccccc2-c2ccccc21)N1CC(n2cnc3c(Cl)ncnc32)OCc2ccccc21` (racemic): the “fold change (FC)” value with MCF7 [23] is 2.18; in the assay with MCF7 [24] it was -2.03; in the assay with MCF7 [25], 2; in the assay with HT-29 [26] it was -2.68; with HT-29 [27], -2.03; in the assay on HT-29 [28], -3.98. Also, the “fold change (FC)” value with MCF7 [29] was 3.11; in the assay on HT-29 [30], -2.8; with HT-29 [31], -2.11; in the assay with HT-29 [32], -2.19; with MCF7 [33], 2.2; in the assay on HT-29 [34], -2.28. The “fold change (FC)” value was -3.19 with MCF7 [35], 2.14 with HT-29 [36], -2.21 with HT-29 [37] and 2.1 in the assay on MCF7 [38].
